Measurements reported in publication PMC10329767 (Biochemistry, 2023).
Where “and” joins values, the source holds several entries; their conditions need not be identical. Identical values can stand only once.

Tests used:
[1] = 19F NMR pH titration of the free amino acid in solution; format: physicochemical; details: 19F NMR chemical shift vs pD
Procedure, shortened: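 Free fluorinated Tyr amino acid (5 mg) dissolved in 30 mM deuterated PIPES buffer; pD adjusted with DCl or NaOD across pD 3.6–12.5. 19F spectra recorded on a 400 MHz spectrometer. The 19F chemical shift was plotted against pD and fitted to obtain pKa values.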

2,3,5-F3Y158 InhA [2] = format: biochemical, Mycobacterium tuberculosis; details: 2,3,5-F3Y158 InhA vs wild-type
wild-type InhA [3] = molecular target: T1, wild-type InhA (Mycobacterium tuberculosis, UniProt P9WGR1); assay: Direct binding fluorescence titration of NADH
3-FY158 InhA [4] = assay: Direct binding fluorescence titration of NADH; set-up: species or system Mycobacterium tuberculosis; details: 25 °C, pH 6.8
3,5-F2Y158 InhA [5] = molecular target: 3,5-F2Y158 InhA; set-up: species or system Mycobacterium tuberculosis; details: NADH binding, 25 °C, pH 6.8
2,3,5-F3Y158 InhA [6] = molecular target: 2,3,5-F3Y158 InhA; set-up: species or system Mycobacterium tuberculosis; details: NADH binding, 25 °C, pH 6.8
3,5-F2Y158 InhA [7] = format: biochemical, Mycobacterium tuberculosis; details: read-out: Kiapp; PT166, rapid reversible, global fit to equations 6 and 7
2,3,5-F3Y158 InhA [8] = format: biochemical, Mycobacterium tuberculosis
wild-type InhA [9] = molecular target: T1, wild-type InhA; details: read-out: Kiapp; PT166, rapid reversible, global fit to equations 6 and 7
3-FY158 InhA [10] = details: read-out: Kiapp; PT166, rapid reversible, global fit to equations 6 and 7
Y158F mutant = details: cited from earlier work

## N[C@@H](Cc1cc(F)c(O)c(F)c1F)C(=O)O [2,3,5-F3Y, 2,3,5-trifluoroTyr]
[1]
  pKa of the hydroxyl group: 6.5

## CCCCCCCCC/C=C/C(=O)SCCNC(=O)CCNC(=O)[C@H](O)C(C)(C)COP(=O)(O)OP(=O)(O)OC[C@H]1O[C@@H](n2cnc3c(N)ncnc32)[C@H](O)[C@@H]1OP(=O)(O)O [DDCOA, trans-2-dodecenoyl-CoA]
2,3,5-F3Y158 InhA [2]
  fold higher KMapp for dd-CoA than wild-type InhA: ~ 5 fold

## NC(=O)C1=CN([C@@H]2O[C@H](COP(=O)(O)OP(=O)(O)OC[C@H]3O[C@@H](n4cnc5c(N)ncnc54)[C@H](O)[C@@H]3O)[C@@H](O)[C@H]2O)C=CC1 [NADH]
wild-type InhA [3]; 25 °C, pH 6.8, C-terminal His-tag InhA
  Kd: 8.2 ± 0.3 µM
wild-type InhA [3]; fit to Equation 1
  N (Hill coefficient): 3.1 ± 0.3
3-FY158 InhA [4]
  Kd: 7.1 ± 0.6 µM
3,5-F2Y158 InhA [5]
  Kd: 8.1 ± 0.5 µM
2,3,5-F3Y158 InhA [6]
  Kd: 8.7 ± 0.2 µM

## CCCCCCc1cc(=O)c(Oc2ccccc2C)cn1C [PT166]
3,5-F2Y158 InhA [7]
  Ki: 48 ± 1 nM
2,3,5-F3Y158 InhA [8]; PT166, 2,3,5-F3Y158 InhA vs wild-type
  fold change (decrease in affinity) in Kiapp compared to wild-type: ~ 7 fold and 7 fold
2,3,5-F3Y158 InhA [8]; read-out: Kiapp, PT166, rapid reversible, global fit to equations 6 and 7
  Ki: 213 ± 2 nM
wild-type InhA [9]
  Ki: 31 ± 1 nM
3-FY158 InhA [10]
  Ki: 33 ± 1 nM

## Oc1cc(Cl)ccc1Oc1ccc(Cl)cc1Cl [triclosan]
Y158F mutant
  fold lower affinity for Y158F mutant compared to wild-type InhA: ~ 100 fold
